One block for each compound: values may come before it. Where a SMILES comes first, the peptide text is derived from it. The star is where a group is joined. Argψ(CH2NH)TyrNH2 = N=C(N)NCCC[C@@H](CN[C@@H](Cc1ccc(O)cc1)C(N)=O)N*
What was measured:
[1] = molecular target: T1, Neuropeptide Y receptor type 1 (Homo sapiens, UniProt P25929); assay: Affinity for cloned Y1 receptor using [125I]PYY as radioligand
T1 sequence (P25929 whole entry): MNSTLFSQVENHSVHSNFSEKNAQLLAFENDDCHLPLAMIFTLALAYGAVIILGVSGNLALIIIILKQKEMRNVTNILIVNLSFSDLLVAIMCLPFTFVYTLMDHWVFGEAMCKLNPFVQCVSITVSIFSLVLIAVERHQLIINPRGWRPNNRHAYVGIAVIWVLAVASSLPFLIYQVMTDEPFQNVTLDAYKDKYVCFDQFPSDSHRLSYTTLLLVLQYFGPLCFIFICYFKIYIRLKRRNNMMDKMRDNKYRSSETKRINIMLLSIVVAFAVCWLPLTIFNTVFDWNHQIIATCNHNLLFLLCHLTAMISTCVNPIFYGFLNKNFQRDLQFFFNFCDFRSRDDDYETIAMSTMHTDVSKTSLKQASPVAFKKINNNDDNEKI

[2] = molecular target: T2, Neuropeptide Y receptor type 2 (Homo sapiens, UniProt P49146); assay: Affinity for cloned Y2 receptor using [125I]PYY as radioligand
T2 sequence (P49146 whole entry): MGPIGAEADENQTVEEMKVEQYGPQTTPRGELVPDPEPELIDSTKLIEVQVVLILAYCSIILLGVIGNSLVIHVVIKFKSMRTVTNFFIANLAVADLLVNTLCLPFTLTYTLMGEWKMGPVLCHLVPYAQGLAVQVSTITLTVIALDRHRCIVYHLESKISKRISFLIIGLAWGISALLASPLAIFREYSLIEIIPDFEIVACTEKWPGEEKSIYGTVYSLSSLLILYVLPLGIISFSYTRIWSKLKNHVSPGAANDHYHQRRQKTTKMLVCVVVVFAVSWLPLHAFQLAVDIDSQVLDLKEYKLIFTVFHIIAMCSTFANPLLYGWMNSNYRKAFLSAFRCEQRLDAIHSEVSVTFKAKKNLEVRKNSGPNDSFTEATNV

[3] = molecular target: T3, Neuropeptide Y receptor type 4 (Homo sapiens, UniProt P50391); assay: (§1) Affinity for cloned Y4 receptor using [125I]PP as radioligand
[4] = molecular target: T4, Neuropeptide Y receptor type 5 (Homo sapiens, UniProt Q15761); assay: Affinity for cloned Y5 receptor using [125I]PYY as radioligand
T4 sequence (Q15761 whole entry): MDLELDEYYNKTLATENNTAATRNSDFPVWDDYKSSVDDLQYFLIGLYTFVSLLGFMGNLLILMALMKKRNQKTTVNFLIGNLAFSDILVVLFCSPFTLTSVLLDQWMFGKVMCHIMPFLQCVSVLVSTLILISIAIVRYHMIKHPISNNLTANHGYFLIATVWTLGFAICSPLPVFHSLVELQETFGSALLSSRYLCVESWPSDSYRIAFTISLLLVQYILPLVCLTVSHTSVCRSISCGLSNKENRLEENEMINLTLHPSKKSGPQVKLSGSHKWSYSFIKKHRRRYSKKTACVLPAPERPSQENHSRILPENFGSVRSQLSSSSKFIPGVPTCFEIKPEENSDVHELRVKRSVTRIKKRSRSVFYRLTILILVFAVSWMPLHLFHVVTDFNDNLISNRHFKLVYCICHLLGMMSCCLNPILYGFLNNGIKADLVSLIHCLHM

[5] = molecular target: T5, Neuropeptide Y receptor type 1 (Homo sapiens) (UniProt P25929); assay: Selectivity ratio of Y1/Y2/Y4/Y5; 1/2/1/200
T5 sequence (whole entry): T1 sequence (P25929 whole entry)

[6] = molecular target: T4, Neuropeptide Y receptor type 5; assay: Agonist potency for the inhibition of Forskolin stimulated cAMP synthesis in cells expressing cloned Y5 receptors; no effect means no agonist activity at <20 000 nM; format: functional
[7] = molecular target: T3, Neuropeptide Y receptor type 4; assay: as §1; remark: listed apart in the source
Method in brief: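 Displacement binding with 125I-PP as tracer in cells expressing the Y4 receptor; PP served as the reference control.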

[8] = molecular target: T3, Neuropeptide Y receptor type 4; assay: Agonist potency for the inhibition of Forskolin stimulated cAMP synthesis in cells expressing cloned Y4 receptors; no effect means no agonist activity at <20 000 nM; format: functional
Method in brief: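 Inhibition of forskolin-driven cAMP synthesis in cells expressing the Y4 receptor, with PP run as the reference control.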

[9] = molecular target: T2, Neuropeptide Y receptor type 2; assay: Agonist potency for the inhibition of Forskolin stimulated cAMP synthesis in cells expressing cloned Y2 receptors; no effect means no agonist activity at <20 000 nM; format: functional
[10] = molecular target: T5, Neuropeptide Y receptor type 1 (Homo sapiens); assay: Antagonist potency for the inhibition of Forskolin stimulated cAMP synthesis in cells expressing cloned Y1 receptors; format: functional
[11] = Selectivity ratio of Y1/Y2/Y4/Y5; 1/3840/120/2450

T3 sequence (P50391 whole entry): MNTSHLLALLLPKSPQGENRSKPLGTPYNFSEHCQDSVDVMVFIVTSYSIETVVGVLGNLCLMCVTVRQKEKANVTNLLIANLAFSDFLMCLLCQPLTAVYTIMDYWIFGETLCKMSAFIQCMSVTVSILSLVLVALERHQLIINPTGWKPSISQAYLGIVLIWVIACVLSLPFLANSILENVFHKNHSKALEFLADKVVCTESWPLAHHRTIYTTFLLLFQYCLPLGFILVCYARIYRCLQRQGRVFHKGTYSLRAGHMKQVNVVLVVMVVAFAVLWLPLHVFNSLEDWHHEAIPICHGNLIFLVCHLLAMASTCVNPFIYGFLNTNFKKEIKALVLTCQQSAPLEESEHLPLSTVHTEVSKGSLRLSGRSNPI

Ki [1]: 0.005 µM
Ki [2]: 0.0113 µM
Ki [3]: 0.0058 µM
Ki [4]: > 1 µM
Selectivity [5]: Y1/Y4/Y2/Y5
Compound: H-INPIYRLRY-NH2

EC50 [6]: Not Active
Ki [1]: 0.0048 µM
Ki [7]: 0.099 µM
Ki [2]: 1.12 µM
EC50 [8]: Not Active
EC50 [9]: Not Active
Ki [4]: 0.464 µM
Compound: CC[C@H](C)[C@H](N)C(=O)N[C@@H](CC(N)=O)C(=O)N1CCC[C@H]1C(=O)N[C@@H](CSSC[C@H](NC(=O)[C@@H]1CCCN1C(=O)[C@H](CC(N)=O)NC(=O)[C@@H](N)[C@@H](C)CC)C(=O)N[C@@H](Cc1ccc(O)cc1)C(=O)N[C@@H](CCCN=C(N)N)C(=O)N[C@@H](CC(C)C)C(=O)N[C@@H](CCCN=C(N)N)C(=O)N[C@@H](Cc1ccc(O)cc1)C(=O)OC)C(=O)N[C@@H](Cc1ccc(O)cc1)C(=O)N[C@@H](CCCN=C(N)N)C(=O)N[C@@H](CC(C)C)C(=O)N[C@@H](CCCN=C(N)N)C(=O)N[C@@H](Cc1ccc(O)cc1)C(=O)OC

Ki [1]: 0.0023 µM
Ki [7]: 0.065 µM
Ki [2]: 0.822 µM
Ki [4]: 2.34 µM
Compound: CC[C@H](C)[C@H](N)C(=O)N[C@@H](CC(N)=O)C(=O)N1CCC[C@H]1C(=O)N[C@@H](CSSC[C@H](NC(=O)[C@@H]1CCCN1C(=O)[C@H](CC(N)=O)NC(=O)[C@@H](N)[C@@H](C)CC)C(=O)N[C@@H](Cc1ccc(O)cc1)C(=O)N[C@@H](CCCNC(=N)N)C(=O)N[C@@H](CC(C)C)C(=O)N[C@@H](CCCNC(=N)N)CN[C@@H](Cc1ccc(O)cc1)C(N)=O)C(=O)N[C@@H](Cc1ccc(O)cc1)C(=O)N[C@@H](CCCNC(=N)N)C(=O)N[C@@H](CC(C)C)C(=O)N[C@@H](CCCNC(=N)N)CN[C@@H](Cc1ccc(O)cc1)C(N)=O

EC50 [6]: Not Active
EC50 [8]: Not Active
EC50 [9]: Not Active
Compound: CC[C@H](C)[C@H](N)C(=O)N[C@@H](CC(N)=O)C(=O)N1CCC[C@H]1C(=O)N[C@@H](CSSC[C@H](NC(=O)[C@@H]1CCCN1C(=O)[C@H](CC(N)=O)NC(=O)[C@@H](N)[C@@H](C)CC)C(=O)N[C@@H](Cc1ccc(O)cc1)C(=O)N[C@@H](CCCN=C(N)N)C(=O)N[C@@H](CC(C)C)C(=O)N[C@@H](CCCN=C(N)N)CN[C@@H](Cc1ccc(O)cc1)C(N)=O)C(=O)N[C@@H](Cc1ccc(O)cc1)C(=O)N[C@@H](CCCN=C(N)N)C(=O)N[C@@H](CC(C)C)C(=O)N[C@@H](CCCN=C(N)N)CN[C@@H](Cc1ccc(O)cc1)C(N)=O

EC50 [6]: Not Active
Ki [1]: 0.00027 µM
Ki [7]: 0.0334 µM
Ki [2]: 1.04 µM
EC50 [8]: Not Active
EC50 [9]: Not Active
Ki [4]: 0.662 µM
Compound: CC[C@H](C)[C@H](N)C(=O)N[C@H]1CCC(=O)NC[C@@H](C(=O)N[C@@H](Cc2ccc(O)cc2)C(=O)N[C@@H](CCCN=C(N)N)C(=O)N[C@@H](CC(C)C)C(=O)N[C@@H](CCCN=C(N)N)C(=O)N[C@@H](Cc2ccc(O)cc2)C(=O)OC)NC(=O)[C@@H]2CCCN2C(=O)[C@@H](NC(=O)[C@@H](N)[C@@H](C)CC)CCC(=O)NC[C@@H](C(=O)N[C@@H](Cc2ccc(O)cc2)C(=O)N[C@@H](CCCN=C(N)N)C(=O)N[C@@H](CC(C)C)C(=O)N[C@@H](CCCN=C(N)N)C(=O)N[C@@H](Cc2ccc(O)cc2)C(=O)OC)NC(=O)[C@@H]2CCCN2C1=O

Ki [1]: 0.0348 µM
Ki [2]: 1.65 µM
Ki [3]: 3.74 µM
Ki [4]: 5.08 µM
Compound: CC[C@H](C)[C@H](N)C(=O)N[C@@H](CC(N)=O)C(=O)N1CCC[C@H]1C(=O)N[C@H](C(=O)N[C@@H](Cc1ccc(O)cc1)C(=O)N[C@@H](CCCNC(=N)N)C(=O)N[C@@H](CC(C)C)C(=O)N[C@@H](CCCNC(=N)N)CN[C@@H](Cc1ccc(O)cc1)C(N)=O)[C@@H](C)CC (H-INPIYRL-{Argψ(CH2NH)TyrNH2})

Kb [10]: 0.00079 µM
Compound: CC[C@H](C)[C@H](N)C(=O)N[C@@H](CC(N)=O)C(=O)N1CCC[C@H]1C(=O)N[C@@H](CSSC[C@@H](NC(=O)[C@@H]1CCCN1C(=O)[C@H](CC(N)=O)NC(=O)[C@@H](N)[C@@H](C)CC)C(=O)N[C@@H](Cc1ccc(O)cc1)C(=O)N[C@@H](CCCN=C(N)N)C(=O)N[C@@H](CC(C)C)C(=O)N[C@@H](CCCN=C(N)N)CN[C@@H](Cc1ccc(O)cc1)C(N)=O)C(=O)N[C@@H](Cc1ccc(O)cc1)C(=O)N[C@@H](CCCN=C(N)N)C(=O)N[C@@H](CC(C)C)C(=O)N[C@@H](CCCN=C(N)N)CN[C@@H](Cc1ccc(O)cc1)C(N)=O

The remaining lines, values behind:

Compound: CC[C@H](C)[C@H](N)C(=O)N[C@@H](CC(N)=O)C(=O)N1CCC[C@H]1C(=O)N[C@H](C(=O)N[C@@H](Cc1ccc(O)cc1)C(=O)N[C@@H](CCCNC(=N)N)C(=O)N[C@@H](CC(C)C)C(=O)N[C@@H](CCCNC(=N)N)C(=O)N[C@@H](Cc1ccc(O)cc1)C(=O)OC)[C@@H](C)CC (H-INPIYRLRY-OMe)
Ki [1]: 0.0257 µM
Ki [2]: 1.42 µM
Ki [3]: 2.4 µM
Ki [4]: 7.1 µM

Compound: CC[C@H](C)[C@H](N)C(=O)N[C@@H](CC(N)=O)C(=O)N1CCC[C@H]1C(=O)N[C@@H](CSSC[C@@H](NC(=O)[C@@H]1CCCN1C(=O)[C@H](CC(N)=O)NC(=O)[C@@H](N)[C@@H](C)CC)C(=O)N[C@@H](Cc1ccc(O)cc1)C(=O)N[C@@H](CCCN=C(N)N)C(=O)N[C@@H](CC(C)C)C(=O)N[C@@H](CCCN=C(N)N)C(=O)N[C@@H](Cc1ccc(O)cc1)C(=O)OC)C(=O)N[C@@H](Cc1ccc(O)cc1)C(=O)N[C@@H](CCCN=C(N)N)C(=O)N[C@@H](CC(C)C)C(=O)N[C@@H](CCCN=C(N)N)C(=O)N[C@@H](Cc1ccc(O)cc1)C(=O)OC
Kb [10]: 0.0023 µM

Compound: CC[C@H](C)[C@H](N)C(=O)N[C@H]1CCC(=O)NC[C@@H](C(=O)N[C@@H](Cc2ccc(O)cc2)C(=O)N[C@@H](CCCN=C(N)N)C(=O)N[C@@H](CC(C)C)C(=O)N[C@@H](CCCN=C(N)N)C(=O)N[C@@H](Cc2ccc(O)cc2)C(=O)OC)NC(=O)[C@@H]2CCCN2C(=O)[C@H](NC(=O)[C@@H](N)[C@@H](C)CC)CCC(=O)NC[C@H](C(=O)N[C@@H](Cc2ccc(O)cc2)C(=O)N[C@@H](CCCN=C(N)N)C(=O)N[C@@H](CC(C)C)C(=O)N[C@@H](CCCN=C(N)N)C(=O)N[C@@H](Cc2ccc(O)cc2)C(=O)OC)NC(=O)[C@@H]2CCCN2C1=O
Selectivity [11]: Y1/Y4/Y5/Y2
Kb [10]: 0.00019 µM

Compound: CC[C@H](C)[C@H](N)C(=O)N[C@H]1CCC(=O)NC[C@@H](C(=O)N[C@@H](Cc2ccc(O)cc2)C(=O)N[C@@H](CCCN=C(N)N)C(=O)N[C@@H](CC(C)C)C(=O)N[C@@H](CCCN=C(N)N)CN[C@@H](Cc2ccc(O)cc2)C(N)=O)NC(=O)[C@@H]2CCCN2C(=O)[C@H](NC(=O)[C@@H](N)[C@@H](C)CC)CCC(=O)NC[C@H](C(=O)N[C@@H](Cc2ccc(O)cc2)C(=O)N[C@@H](CCCN=C(N)N)C(=O)N[C@@H](CC(C)C)C(=O)N[C@@H](CCCN=C(N)N)CN[C@@H](Cc2ccc(O)cc2)C(N)=O)NC(=O)[C@@H]2CCCN2C1=O
Kb [10]: 0.00058 µM

Compound: CC[C@H](C)[C@H](N)C(=O)N[C@H]1CCC(=O)NC[C@@H](C(=O)N[C@@H](Cc2ccc(O)cc2)C(=O)N[C@@H](CCCNC(=N)N)C(=O)N[C@@H](CC(C)C)C(=O)N[C@@H](CCCNC(=N)N)CN[C@@H](Cc2ccc(O)cc2)C(N)=O)NC(=O)[C@@H]2CCCN2C(=O)[C@@H](NC(=O)[C@@H](N)[C@@H](C)CC)CCC(=O)NC[C@@H](C(=O)N[C@@H](Cc2ccc(O)cc2)C(=O)N[C@@H](CCCNC(=N)N)C(=O)N[C@@H](CC(C)C)C(=O)N[C@@H](CCCNC(=N)N)CN[C@@H](Cc2ccc(O)cc2)C(N)=O)NC(=O)[C@@H]2CCCN2C1=O
Ki [1]: 0.00046 µM
Ki [7]: 0.0655 µM
Ki [2]: 0.624 µM
Ki [4]: 7.89 µM
